Screening results: PubChem, The Scripps Research Institute Molecular Screening Center
Rows were chosen to be rich in hits. Some 2.3% of all compounds tested hit in one or more screens of this group.
ADAM10 inh: inhibits human ADAM10. O14672. recombinant ADAM10, EDANS/DABCYL FRET peptide cleavage, 3 h. inhibition, % at 7 µM. actives 0.62% (n = 370,000). AID 720582;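 active = inhibition above a per-campaign cutoff equal to the mean of compounds falling between control-based bounds plus 3 SD, cut at about 20% in these data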
PLC-gamma1 inh: inhibitors of human phospholipase C gamma1 | purified PLC-gamma1, fluorogenic substrate, fluorescence | inhibition, % at 12.2 µM | actives 0.84% (n = 370,000); in the data active = inhibition above about 9.5%
DDE Tn7 FP inh: disrupts Tn7 cyclic peptide binding to fibrin D-Dimer-E complex; FP displacement of FITC-Tn7 peptide from fibrin DD(E); 0% = median of compound wells per plate; AID 720508; inhibition, % at 8.3 µM; actives 0.13% (n = 370,000);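 active = inhibition above the mean of compounds falling within the control limits plus 3 SD of them, cut at about 14% in these data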
Target sequence (P02675 whole entry, looked up): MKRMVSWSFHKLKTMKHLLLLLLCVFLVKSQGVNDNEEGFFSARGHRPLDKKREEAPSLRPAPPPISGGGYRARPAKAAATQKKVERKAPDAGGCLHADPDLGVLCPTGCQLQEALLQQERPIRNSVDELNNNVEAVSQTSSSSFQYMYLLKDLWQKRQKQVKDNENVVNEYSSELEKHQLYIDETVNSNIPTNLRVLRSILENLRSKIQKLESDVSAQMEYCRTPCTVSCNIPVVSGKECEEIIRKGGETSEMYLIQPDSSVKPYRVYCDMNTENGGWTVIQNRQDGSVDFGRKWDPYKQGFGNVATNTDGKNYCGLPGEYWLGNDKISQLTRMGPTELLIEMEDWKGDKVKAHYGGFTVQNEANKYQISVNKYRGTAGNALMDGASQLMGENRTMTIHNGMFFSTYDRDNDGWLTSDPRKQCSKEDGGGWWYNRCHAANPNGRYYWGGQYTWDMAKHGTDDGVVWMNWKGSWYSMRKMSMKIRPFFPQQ
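Assay system: human fibrin DD(E) protein / Input: 2 µM fibrin DD(E) / Benchmarks: high control of 10 µM Aha-Tn7 peptide / Measured by: fluorescence polarization of the labelled Tn7 tracer / Medium: Tris buffer with calcium and detergent, pH 7.8 / Timing: 10 min compound pre-incubation, 3 h probe incubation at room temperature / Repeats: one replicate per compound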
ADAM17 inh: inhibitors of human ADAM17; actives 0.83% (n = 370,000); P78536; AID 720648; inhibition, % at 6.95 µM; recombinant ADAM17, EDANS/DABCYL FRET peptide cleavage;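 active = inhibition above the mean of compounds lying between control limits plus 3 SD, set per campaign, cut at about 8.5% in these data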
PLCb3 inh: PLC-beta3 (human) inhibition, primary screen; Purified PLC-beta3, fluorogenic substrate, fluorescence; inhibition, % at 12.2 µM; actives 0.18% (n = 370,000); AID 720704; in the data active = inhibition above about 11%
Tn6 DDE FP: disrupts Tn6 cyclic peptide binding to fibrin D-Dimer-E complex; P02675; Fibrin DD(E) TRITC-Tn6 fluorescence polarization displacement; inhibition, % at 8.3 µM; actives 0.21% (n = 370,000); AID 720509;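 active = inhibition above a per-campaign cutoff: mean of compounds within control limits plus 3 SD, cut at about 15% in these data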
DDE Tn6 FP ctr: counter-screen hit for Tn6 peptide-fibrin DD(E) binding disruption; shares compounds with Tn6 DDE FP; TRITC-Tn6 fluorescence polarization displacement; 0% = median of compound wells, not DMSO; inhibition, % at 8.3 µM; actives 2% (n = 680); AID 720621;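 active = inhibition above the mean of test compounds lying between the control limits plus 3 SD of those, cut at about 14% in these data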
Tn6 DDE conf: DD(E)-Tn6 binding inhibition, FP confirmation; AID 720631; inhibition, % at 8.3 µM; FP displacement of TRITC-Tn6 peptide from DD(E); 0% = per-plate median of test wells; shares compounds with Tn6 DDE FP; actives 10% (n = 680);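 active = inhibition above the mean of compounds lying within the control limits plus 3 SD, cut at about 16% in these data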
Large screens that a line does not name were inactive (follow-up assays come after a bar, where shown); ! = not confirmed by another sample.

CNC(=O)c1[nH]cnc1C(=O)N[C@@H](Cc1ccccc1)C(=O)OCc1ccccc1	none
CC[C@H](CCCc1ccc(OC)cc1)CCC(=O)N1CCOCC1	none
CCOC(=O)c1c(C)[nH]c(O)c1C=Nc1ccc(Cl)cc1	Tn6 DDE FP 31.8 | DDE Tn6 FP ctr inactive | Tn6 DDE conf inactive
Cc1cc2cc(CNC(=O)c3ccc(S(=O)(=O)N4CCCCC4)cc3)ccc2[nH]1	Tn6 DDE FP 18 | DDE Tn6 FP ctr inactive | Tn6 DDE conf inactive
CO/N=C/c1ccc(Sc2ccc(C)cc2)c([N+](=O)[O-])c1	none
O=C(c1coc(=O)c(Br)c1)N1CCOCC1	Tn6 DDE FP 18 | DDE Tn6 FP ctr inactive | Tn6 DDE conf inactive
COc1cccc2c1C(=O)c1c(O)c3c(c(O)c1C2=O)CC(O)(C(C)=O)CC3OC1CC(N(C)C)C(O)C(C)O1 (centres undefined)	Tn6 DDE FP active | DDE Tn6 FP ctr inactive | Tn6 DDE conf 93.2
Nn1c(SCc2ccc([N+](=O)[O-])cc2)nnc1-c1n[nH]c2c1CCC2	none
CC(C)C(=O)N1CC[C@H]2[C@H](CCCN2Cc2ccc(F)cc2)C1	none
Nc1nnc(CCC2CCCCC2)s1	Tn6 DDE FP 17 | DDE Tn6 FP ctr inactive | Tn6 DDE conf inactive
O=C1c2ccccc2CCC12N=NCC2c1ccc(Cl)cc1 (centres undefined)	Tn6 DDE FP 17 | DDE Tn6 FP ctr inactive | Tn6 DDE conf inactive
Oc1ccc(C[C@H]2CN([C@@H](Cc3ccccc3)CN3CCCC3CN3C(=S)NC[C@@H]3Cc3ccccc3)C(=S)N2CC2CCCCC2)cc1 (some centres undefined)	none
Cc1ccc(C2NC(=O)c3c(sc4c3CCN(C)C4)N2)s1 (centres undefined)	Tn6 DDE FP 17.9 | DDE Tn6 FP ctr inactive | Tn6 DDE conf inactive
Cc1ccc(S(=O)(=O)NC(=S)c2ccccc2)cc1	none
O=C(CCS(=O)(=O)c1ccc(Cl)cc1)N1CCN(c2ccc(F)cc2)CC1	Tn6 DDE FP 18 | DDE Tn6 FP ctr inactive | Tn6 DDE conf inactive
CC(=O)OCC(=O)[C@@]1(O)CC[C@H]2[C@@H]3CCC4=CC(=O)CC[C@]4(C)[C@H]3[C@@H](O)C[C@@]21C	none
O=C(CC1C(=O)NCCN1C(=O)Nc1ccc(F)cc1F)Nc1cc(Cl)ccc1Cl (centres undefined)	none
O=C1CCCC(O)=C1N=Nc1c(Cl)cc(C(F)(F)F)cc1Cl	Tn6 DDE FP 43.2 | DDE Tn6 FP ctr inactive | Tn6 DDE conf inactive
COc1ccc(C#CCN(C)/C(N)=N/C(=O)OCc2ccccc2)cc1	none
Cc1cc(C)cc(NC(=O)N2CCNC(=O)C2CC(=O)Nc2cc(Cl)ccc2Cl)c1 (centres undefined)	Tn6 DDE FP 16 | DDE Tn6 FP ctr inactive | Tn6 DDE conf inactive
Cc1cc(C)c(S(=O)(=O)NCCn2c(C)cc3ccccc32)c(C)c1	Tn6 DDE FP 55.7 | DDE Tn6 FP ctr inactive | Tn6 DDE conf 22.8
NC(=O)C1CCN(c2ccnc(Cl)n2)CC1	none
CS(=O)(=O)c1cccc(-c2csc(N3CCC(C(N)=O)CC3)n2)c1	Tn6 DDE FP 16 | DDE Tn6 FP ctr inactive | Tn6 DDE conf inactive
O=S1(=O)c2ccc(N3CCCC3)cc2Oc2ccccc2CN1Cc1cn(Cc2ccccc2C(F)(F)F)nn1	none
CC(=O)Nc1ccc(S(=O)(=O)NCc2ccc3c(c2)cc(C)n3C)cc1	Tn6 DDE FP 61.5 | DDE Tn6 FP ctr inactive | Tn6 DDE conf inactive
O=C1CCCC/C1=C\Nc1ccc(O)cc1	Tn6 DDE FP 27.3 | DDE Tn6 FP ctr inactive | Tn6 DDE conf inactive
Cc1cc(N2CCOc3ccccc32)nc2ccccc12	none
CCc1ccccc1N(CC(=O)N1CCCC1)S(C)(=O)=O	none
CC(=O)c1ccc(N2CCN(CN3C(=O)CC4(CCCC4)C3=O)CC2)c(F)c1	Tn6 DDE FP 70 | DDE Tn6 FP ctr inactive | Tn6 DDE conf inactive
NS(=O)(=O)c1ccc(NC(=O)CSc2nc3ccccc3c(=O)n2-c2ccc(Br)cc2)cc1	Tn6 DDE FP 26.5 | DDE Tn6 FP ctr inactive | Tn6 DDE conf inactive
CC#CC(=O)N[C@H]1CC[C@@]23CCCN2C(=O)CCC[C@H]3[C@H]1C	none
CC1(C)c2ccccc2N2CC(=O)N(CC(N)=O)C21C (centres undefined)	Tn6 DDE FP 76.3 | DDE Tn6 FP ctr inactive | Tn6 DDE conf inactive
O=C(c1ccccc1I)N1CCC(Oc2cccnc2)CC1	none
CCO/C(C)=N/Oc1cccc(N(C)C)c1	Tn6 DDE FP 18.6 | DDE Tn6 FP ctr inactive | Tn6 DDE conf inactive
O=C(NCCc1c[nH]c2ccccc12)OCc1cn(Cc2cccc(F)c2)nn1	none
COC(=O)[C@H](CC(C)C)N1Cc2nnn(Cc3ccccc3)c2-c2cc(F)ccc2S1(=O)=O	none
CN(c1ccccc1)S(=O)(=O)c1ccc(Cl)c(C(=O)Nc2ccc(-c3nc4ccccc4[nH]3)cc2)c1	Tn6 DDE FP 39 | DDE Tn6 FP ctr inactive | Tn6 DDE conf 21
COc1ccccc1-c1cn[nH]c1-c1ccc(OCc2ccccc2)cc1O	none
CCN(CC)C(=O)C1=C(C)N(CCC2=CCCCC2)C(=O)C(CC(=O)NCC2CCCCC2)C1 (centres undefined)	none
NNC(=O)C(=O)/C=C1\NC2(CCCC2)Cc2ccccc21	none
Cc1ccc(NC(=O)CS(=O)CC(=O)Nc2ccccc2-c2ccc(C)o2)cc1 (centres undefined)	Tn6 DDE FP 22.2 | DDE Tn6 FP ctr inactive | Tn6 DDE conf inactive
CN1C(=O)NC(c2ccccc2[N+](=O)[O-])C2=C1CCCC2=O (centres undefined)	Tn6 DDE FP 45 | DDE Tn6 FP ctr inactive | Tn6 DDE conf 20
Cc1ccccc1C(=O)Nc1ccc(-c2nc3ccc(C(=O)c4ccccc4)cc3[nH]2)cc1	Tn6 DDE FP 38 | DDE Tn6 FP ctr 14 | Tn6 DDE conf 22
O=C1CCC/C1=C/Nc1ccc2c(c1)OCO2	Tn6 DDE FP 21.0 | DDE Tn6 FP ctr inactive | Tn6 DDE conf inactive
Cc1cccc(NC(=O)c2cccc(C(=O)Nc3cccc(C)n3)c2)n1	none
Cc1ccc(S(=O)(=O)NCCC(=O)OCc2ccc([N+](=O)[O-])cc2)cc1C	Tn6 DDE FP 17.6 | DDE Tn6 FP ctr inactive | Tn6 DDE conf inactive
